Assay outcomes: PubChem, Johns Hopkins Ion Channel Center
KCNK9 block = inhibitors of human KCNK9 two-pore domain potassium channel; 310,000 compounds, 1.2% hits; Q9NPC2; HEK293 KCNK9, FluxOR thallium flux fluorescence; hits give low values; B-score at 10 µM;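 active means ratio B-score over 3 SD below the library mean, with starting fluorescence within 5 SD of its mean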;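 further: negative B-score means less thallium flux so channel inhibition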
KCNK3 block = human KCNK3 channel inhibition, primary screen; CHO-KCNK3 thallium flux, FluxOR fluorescence; hits give low values; AID 602410; 340,000 compounds, 0.84% hits; B-score at 10 µM;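 active means B-score under library mean minus 4 SD, starting fluorescence ratio at most library mean plus 5 SD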;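 further: more negative B-score means stronger inhibition of thallium flux through KCNK3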
Target sequence (O14649 whole entry, looked up): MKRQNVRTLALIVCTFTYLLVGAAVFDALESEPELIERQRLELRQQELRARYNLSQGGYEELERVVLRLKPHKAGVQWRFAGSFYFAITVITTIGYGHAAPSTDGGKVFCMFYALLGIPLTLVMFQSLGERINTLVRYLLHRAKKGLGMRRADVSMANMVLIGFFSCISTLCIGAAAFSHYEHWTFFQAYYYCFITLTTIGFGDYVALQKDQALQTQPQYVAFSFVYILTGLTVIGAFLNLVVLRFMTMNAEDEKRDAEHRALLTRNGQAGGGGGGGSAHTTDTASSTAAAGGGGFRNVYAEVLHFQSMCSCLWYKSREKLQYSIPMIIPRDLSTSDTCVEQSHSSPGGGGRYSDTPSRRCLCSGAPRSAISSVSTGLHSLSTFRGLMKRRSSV
KCNQ1 pot = potentiators or activators of human KCNQ1 potassium channel; P51787; CHO-K1 KCNQ1, thallium flux FluxOR fluorescence; hits give high values; B-score at 10 µM; 310,000 compounds, 0.35% hits; AID 2648;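 active means fluorescence ratio B-score, a plate-corrected score, at least three library SD, with initial intensity B-score within 5 SD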
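assay system = KCNQ1-transfected CHO-K1 cells | medium = assay buffer with matched DMSO | probe or stimulus = depolarizing K+/Tl+ stimulus, K2SO4 and Tl2SO4 each 12.5 mM in 5x stock | dosing = single dose | incubation = dye 90 min, compound 20 min, room temperature | detection = kinetic FluxOR fluorescence, 10 s baseline plus 110 s post-stimulus | evaluation = ratio B score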
hERG rescue = compounds protecting human hERG from proarrhythmic drug block; CHO-hERG, FluxOR thallium flux, dofetilide IC70 present; activation (rescue from dofetilide block), less the hit threshold, % at 10 µM; 310,000 compounds, 0.51% hits; AID 1511;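 active means activation above the mean of controls blocked by dofetilide plus 5 SD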;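 further: thallium influx through hERG after potassium depolarization seen as dye fluorescence rise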
KCNQ1 block = human KCNQ1 channel inhibition. B-score at 10 µM. 310,000 compounds, 1.3% hits. P51787. CHO-K1 KCNQ1, FluxOR thallium flux fluorescence; hits give high values;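 active means compounds whose thallium flux B-score, printed positive for inhibition, exceeds three library SD while starting fluorescence stays within three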;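 further: channel opened by potassium depolarization with thallium stimulus after 20 min compound exposure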
Kir21 block = Kir2.1 (mouse) channel inhibition | P35561 | HEK293-Kir2.1, FluxOR thallium flux fluorescence; hits give low values | B-score at 10 µM | 310,000 compounds, 0.85% hits | AID 1672;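 active means fluorescence ratio B-score at or below minus 3 SD of library scores, with starting-brightness B-score within 2 SD, cut at about -4.2 in these data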;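 further: channel flux triggered by added potassium and thallium sulfate stimulus; B-score of peak minus minimum fluorescence over baseline after thallium stimulus; more negative B-score means stronger Kir2.1 block with less thallium influx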
KCNQ1 block val = confirmation of human KCNQ1 potassium channel inhibitors. 1,600 compounds, 93% hits. inhibition, % at 10 µM. KCNQ1 cell line, FluxOR thallium flux fluorescence. shares compounds with KCNQ1 block;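 active means primary screen active, with duplicate mean exceeding buffer control mean plus 3 SD of buffer wells, cut at about 28% in these data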
CHO KCNQ1 ctr = counter-screen for KCNQ1 inhibitors: effect in parental CHO cells; shares compounds with KCNQ1 block; parental CHO-K1, FluxOR thallium flux fluorescence ratio; hits give low values; zero means no signal rise above baseline; fluorescence ratio (Tl flux) at 10 µM; 1,600 compounds, 21% hits;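 active means mean of duplicate thallium-flux fluorescence ratios in parental host cells more than 5 SD below the buffer control mean, cut at about 0.38 in these data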;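 further: ratio is peak minus minimum fluorescence divided by baseline fluorescence; actives read low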
KCNQ1 APC inh = confirmation of human KCNQ1 potassium channel inhibitors by electrophysiology | shares compounds with KCNQ1 block | KCNQ1-CHO cells, automated patch clamp current | calls only at 10 µM | 490 compounds, 20% hits | AID 624120;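 active means KCNQ1 current drop exceeding 3 SD of negative control wells, seen in both duplicate runs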;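 further: steady state current during a 2 s step from -80 to +40 mV; negative values mean current inhibition and positive values mean potentiation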
KCNQ2 spec = KCNQ1 inhibitor that also blocks rat KCNQ2 channel | shares compounds with KCNQ1 block | KCNQ2 cells, FluxOR thallium flux fluorescence | inhibition, % at 10 µM | 1,600 compounds, 71% hits | AID 651746;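 active means mean percent inhibition of the KCNQ2 thallium signal more than 5 SD above the buffer-only control wells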;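 further: KCNQ2 expressed in CHO cells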
KCNQ1 KCNE1 spec = selectivity of KCNQ1 inhibitors: inhibition of human KCNQ1/KCNE1 channel. shares compounds with KCNQ1 block. KCNQ1/KCNE1 cells, FluxOR thallium flux fluorescence. inhibition, % at 10 µM. 1,600 compounds, 77% hits. AID 652147;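 active means mean percent inhibition of duplicate wells above the buffer-only control mean plus 3 SD of those controls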
Hits are given with their value; i = inactive; nt = no result given; + = active, no number. Shown are actives, neighbours in structure and some others; about 3.8% of the full set was active somewhere.

SMILES	KCNK9 block	KCNK3 block	KCNQ1 pot	hERG rescue	KCNQ1 block	Kir21 block	KCNQ1 block val	CHO KCNQ1 ctr	KCNQ2 spec	KCNQ1 KCNE1 spec	others
CCOC(=O)c1sc2nc(CC(=O)OC)nc(NCc3ccco3)c2c1C	i	i	i	i	i	i	nt	nt	nt	nt
CC(=O)OC[C@H]1O[C@@H](Oc2cc3ccc(=O)oc3cc2OC(C)=O)[C@H](OC(C)=O)[C@@H](OC(C)=O)[C@@H]1OC(C)=O	nt	i	nt	nt	nt	nt	nt	nt	nt	nt
c1ccc2c(c1)OCC(CNc1ncnc3sccc13)O2 (stereo not given)	i	i	i	i	12	i	106.5	i	97.0%	104.5%
CCN1CCN(Cc2ccc(NC(=O)c3cc(NC(=O)c4cc5cccc(OC)c5o4)cc(OC)c3)cc2C(F)(F)F)CC1	i	i	i	i	i	i	nt	nt	nt	nt
CCCn1c(CN2CCN(c3cccc(Cl)c3)CC2)nc2c1c(=O)n(C)c(=O)n2C	i	i	i	i	7	i	80.0	i	127.3%	35.5%
N#Cc1c(Cl)nsc1NC(=O)c1ccccc1	i	i	i	i	6	i	i	i	i	i
Cc1ccccc1C(=O)Nc1nnc(S(=O)(=O)N2CCCCCC2)s1	i	i	i	i	i	i	nt	nt	nt	nt
Cc1ccccc1OCC(=O)Nc1ccccc1N1CCCCC1	-8	i	i	i	8	i	120	i	95%	170%	KCNQ1 APC inh=i
Nc1cc(Cl)nnc1Cl	i	i	i	i	i	i	nt	nt	nt	nt
COc1ccc2nc(N3CCCC(C(=O)NCCCN4C(C)CCCC4C)C3)sc2c1 (stereo not given)	i	i	i	i	i	i	nt	nt	nt	nt
CCSc1nsc(NC(=O)Nc2cccc(F)c2)n1	i	i	i	i	8	i	52	i	i	i
CCC(=O)Nc1ccc(Cl)c(NC(=O)c2c(OC)cccc2OC)c1	i	i	i	i	i	i	nt	nt	nt	nt
O=C(Nc1nc(-c2cccs2)c(C(=O)C(F)(F)F)s1)c1ccccc1	i	i	i	i	7	i	25.0	i	i	i
Cc1cc(C)n(-c2nnc(C)n2/N=C/c2ccccc2F)n1	i	i	i	i	i	i	nt	nt	nt	nt
CN(C)CCOc1ccc2ccccc2c1	i	i	i	i	i	i	nt	nt	nt	nt
CC(C)N1CCC2(CC1)N=C(c1ccc3c(c1)OCO3)CC(c1cc(Cl)ccc1O)N2 (stereo not given)	i	i	i	i	10	i	50	i	106%	38%
CC(=O)c1cccc(NC(=O)N2CCCC2C(=O)NCc2ccc3c(c2)OCO3)c1 (stereo not given)	i	i	i	i	7	i	i	i	i	i
Cc1cc(O)c(/C=N/OCc2ccc(Cl)cc2Cl)c(=O)o1	i	i	i	i	i	i	nt	nt	nt	nt
COc1ccc(-c2nc(SC)n(S(=O)(=O)c3ccccc3)n2)cc1	i	i	i	i	i	i	nt	nt	nt	nt
NC(=O)NC(CC(=O)NNC(=O)c1ccccn1)c1ccccc1Cl (stereo not given)	nt	i	nt	nt	nt	nt	nt	nt	nt	nt
Cc1cc(C)c(O)c(-c2cc(C(=O)Nc3ccc(S(=O)(=O)N4CCOCC4)cc3)[nH]n2)c1	i	i	i	i	6	i	133.0	0.373	94.3%	+
O=[N+]([O-])c1ccc2[nH]c(=S)sc2c1	nt	i	nt	nt	nt	nt	nt	nt	nt	nt
CCOC(=O)c1oc2ccc(S(=O)(=O)n3nc(-c4cc(OC)c(OC)c(OC)c4)cc3N)cc2c1C	i	i	i	i	7	i	62.5	i	71.0%	109.5%
O=C1C2C3C=CC(C3)C2C(=O)N1CCN1CCN(Cc2ccc([N+](=O)[O-])cc2)CC1 (stereo not given)	i	i	i	i	i	i	nt	nt	nt	nt
